# CHO parental Ca – signal in parental CHO cells, OX1R antagonist counter-screen; parental CHO-K1, ATP-induced calcium, Fluo-8 fluorescence; inhibition, % at 5.6 µM; 0.63% of 330,000 active; AID 463079;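 active means inhibition above that plate's mean sample inhibition plus 3 SD, cut at about 26% in these data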;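 further: 0% = ATP-challenged DMSO wells and 100% = DMSO wells without ATP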
#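 test system = CHO parental line | reagent = ATP stimulus | measured by = intracellular calcium via Fluo-8 no-wash fluorescent dye | control set = ATP and no-ATP DMSO wells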
# OX1R antag-1 – blocks the human orexin 1 receptor; O43613; OX1R-expressing cells, FRET antagonist read-out; 1.8% of 330,000 active; inhibition, % at 6.6 µM; in the data active means inhibition mostly above about 38%, no sharp cut-off; inactive means mostly below about 40%;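 further: 0% = agonist challenge alone and 100% = reference antagonist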
# GPR7 antagonist – human neuropeptides B/W receptor 1 antagonism | P48145 | GPR7-expressing cells, fluorescence antagonist assay | inhibition, % at 4.4 µM | 1.1% of 290,000 active; in the data active means inhibition above about 16%, passing the limit was not always enough;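 further: cells stimulated with the agonist NPW; 0% = agonist with vehicle and 100% = vehicle without agonist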
# Target sequence (P48145 whole entry, looked up): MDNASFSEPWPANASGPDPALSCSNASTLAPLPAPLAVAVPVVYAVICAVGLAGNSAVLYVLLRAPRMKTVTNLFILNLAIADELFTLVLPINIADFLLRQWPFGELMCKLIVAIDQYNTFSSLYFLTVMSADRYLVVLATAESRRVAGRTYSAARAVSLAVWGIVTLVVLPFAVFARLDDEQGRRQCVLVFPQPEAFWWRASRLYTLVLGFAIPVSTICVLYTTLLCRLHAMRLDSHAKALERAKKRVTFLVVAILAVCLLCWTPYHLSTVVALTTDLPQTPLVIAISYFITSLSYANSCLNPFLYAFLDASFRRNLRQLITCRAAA
# OX1R antag-2 – human HCRTR1 antagonism; O43613; CHO/OX1R cells, Fluo-8 calcium fluorescence, orexin A; inhibition, % at 5 µM; 0.43% of 330,000 active; AID 434989;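 active means inhibition above its plate's threshold, mean inhibition of all tested compounds on the plate plus 3 SD, cut at about 37% in these data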;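 further: 0% = orexin A challenge wells and 100% = SB-334867-A antagonist wells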
# TAAR1 agonist – human TAAR1 agonism; 0.99% of 360,000 active; CHO RD-HGA16 TAAR1, Fluo-8 calcium fluorescence; vehicle wells 0%, saturating PEA agonist 100%; activation, % at 3 µM; AID 624467;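 active means activation above the mean activation of all test compounds in the run plus 3 SD, cut at about 38% in these data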
# Target sequence (Q96RJ0 whole entry, looked up): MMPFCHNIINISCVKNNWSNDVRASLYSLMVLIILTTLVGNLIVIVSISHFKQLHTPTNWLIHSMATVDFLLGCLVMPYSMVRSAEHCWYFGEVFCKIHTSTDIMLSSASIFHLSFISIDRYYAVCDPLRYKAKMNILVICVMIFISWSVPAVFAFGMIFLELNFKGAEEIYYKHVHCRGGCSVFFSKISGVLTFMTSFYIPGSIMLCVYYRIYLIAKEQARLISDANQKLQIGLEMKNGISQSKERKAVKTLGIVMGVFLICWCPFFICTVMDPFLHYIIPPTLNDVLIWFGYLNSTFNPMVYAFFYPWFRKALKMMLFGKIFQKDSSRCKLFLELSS
#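 System: CHO-derived RD-HGA16 cells with stable Gα16 and human TAAR1 / Times: 17-24 h plating, Fluo-8 75 min 37 °C, 30 min RT / Technique: calcium-sensitive Fluo-8 signal, excitation 470-495, emission 515-575 nm / Measure: % activation relative to PEA EC100 response / Benchmarks: DMSO and PEA EC100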
# TAAR1 antag – human TAAR1 antagonism | Q96RJ0 | CHO RD-HGA16 TAAR1, Fluo-8 calcium fluorescence, antagonist | inhibition, % at 3 µM | 1.5% of 360,000 active | AID 624466;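 active means inhibition above a per-plate cutoff, the mean inhibition of test compounds on that plate plus 3 SD, cut at about 49% in these data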;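 further: 0% = DMSO plus EC80 beta-PEA response and 100% = DMSO alone without agonist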
#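 Assay system: RD-HGA16 CHO cells with stable hTAAR1 and Gα16 / Reagent: EC80 β-phenethylamine stimulus / Doses: 3 µM, single point / Timing: dye loading 75 min at 37 °C, then 30 min room temperature / Measured by: Fluo-8 intracellular calcium dye fluorescence, real-time kinetic reads / Controls: vehicle wells and EC80 agonist wells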
# nonsel antag count – counter-screen for TAAR1 antagonists: nonselective antagonists; shares compounds with TAAR1 antag; counterscreen cell line, calcium fluorescence, antagonist mode; inhibition, % at 3 µM; 77% of 2,400 active; AID 651780; in the data active means inhibition above about 22%;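 further: CHO-Ga16 host cells stimulated with ATP at an EC80 level; 0% = agonist EC80 plus vehicle and 100% = vehicle without agonist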
# TAAR1 ant conf – human TAAR1 antagonism, confirmed; AID 651785; TAAR1-expressing cells, fluorescence antagonist read-out; 40% of 2,400 active; inhibition, % at 3 µM; shares compounds with TAAR1 antag; in the data active means inhibition above about 49%;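 further: CHO-Ga16 host cells challenged with agonist PEA near its EC80; 0% = agonist at EC80 plus vehicle and 100% = vehicle with no agonist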
# Ga16 nonsel ag – counter-screen for TAAR1 antagonists: nonselective Ga16 agonists | shares compounds with TAAR1 antag | Ga16-expressing cells, calcium fluorescence, agonist counterscreen | activation, % at 3 µM | 18% of 2,400 active; in the data active means activation above about 12%;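 further: 0% = vehicle wells and 100% = saturating stimulus response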
# TAAR1 ag counter – counter-screen for human TAAR1 antagonists: TAAR1 agonists. shares compounds with TAAR1 antag. hTAAR1 cell line, fluorescence activation, agonist mode. activation, % at 3 µM. 2% of 2,400 active. AID 651955; in the data active means activation above about 37%;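 further: CHO cells stably expressing TAAR1 with calcium dye readout; 0% = DMSO vehicle and 100% = full agonist response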
# An asterisk follows results filed as active; · = not tested or not shown. A selection: hits, their analogues and other compounds. The true share with any hit is near 4.6%.
SMILES,CHO parental Ca,OX1R antag-1,GPR7 antagonist,OX1R antag-2,TAAR1 agonist,TAAR1 antag,nonsel antag count,TAAR1 ant conf,Ga16 nonsel ag,TAAR1 ag counter
C[C@H](CO)N1C[C@H](C)[C@@H](CN(C)C(=O)CCC(F)(F)F)OCc2cn(nn2)CCCC1=O,·,·,·,·,3.5,-15.0,·,·,·,·
N#Cc1ccc(-c2csc(NC(=O)/C=C/c3cccs3)n2)cc1,-19.5,29.6,-6.1,-23.6,2.9,61.2*,39.9*,51.5*,8.7,3.8
c1ccc(CNc2nc(-c3ccccc3)nc3ccccc23)cc1,-11.4,28.8,-22.4,-28.9,0.1,0.8,·,·,·,·
CC1(C)c2[nH]c3ccccc3c2C[C@H]2C(=O)N(Cc3cccc(F)c3)C(=O)N21,-6.5,10.9,·,-22.0,11.8,19.4,·,·,·,·
Cc1nn(-c2ccccc2)c(C)c1NC(=O)COC(=O)c1ccc(O)cc1O,·,·,0.7,·,21.4,75.6*,29.4*,55.2*,10.2,10.9
C[C@@H]1CCCCO[C@@H](CN(C)CC2CCCCC2)[C@@H](C)CN([C@H](C)CO)C(=O)c2cc(NC(=O)Nc3ccc4c(c3)OCO4)ccc2O1,·,·,·,·,-1.0,-2.4,·,·,·,·
Cc1ccccc1C(=O)N1CCN(c2ccc(NC(=O)c3ccc4c(c3)OCCO4)cc2)CC1,11.7,26.9,24.4,6.3,19.1,76.5*,43.4*,56.2*,16.9*,15.8
Cc1c(C(=O)Nc2cccc([N+](=O)[O-])c2)csc1-c1ccccc1,-4.1,72.2*,1.1,8.9,14.4,81.4*,37.2*,53.8*,3.8,-1.9
COc1ccc(OC)c(NS(=O)(=O)c2ccc(Cl)s2)c1,-2.6,7.0,6.4,-6.6,2.8,2.1,·,·,·,·
CC(NC(=O)c1cc2c(=O)n(C)c3ccccc3c2n1C)c1ccc2c(c1)OCCO2 (configuration not stated),-10.8,3.0,-6.9,-24.6,6.9,59.0*,21.6*,33.9,4.2,2.6
Cc1ccc(NC(=O)CSCC(=O)Nc2ccc(S(=O)(=O)N3CCOCC3)cc2)cc1,-11.3,7.9,-8.7,-20.3,3.8,4.3,·,·,·,·
O=C(C(=O)N1CCCCCC1)c1c[nH]c2ccccc12,·,·,-17.7,·,2.7,-10.0,·,·,·,·
CC(=O)c1ccccc1NC(=O)COC(=O)c1cc(C)oc1C,-3.1,10.9,·,-26.5,34.5,54.5*,4.4,9.8,-0.1,4.6
Cc1ccc(C(=O)N2CCC[C@@H]2C(=O)N2CCC[C@H]2C(=O)NCc2ccccc2)cc1C,·,·,·,·,0.3,-9.4,·,·,·,·
CNc1ncn(-c2c(C)cccc2C)c(=O)n1,·,·,·,·,1.4,-14.2,·,·,·,·
Cc1cc(=O)n2[nH]c(-c3ccccc3)cc2n1,-5.7,30.3,4.6,-25.1,3.3,-18.3,·,·,·,·
CC1=CC(C)[C@H](/C=N/n2c(=O)[nH]c3c([nH]c4ccc(Br)cc43)c2=O)C(C)C1 (some centres not stated),-1.9,8.1,-13.0,-12.7,1.8,10.6,·,·,·,·
COc1ccccc1C(=O)Oc1ccc2ccc(=O)oc2c1,-11.6,14.0,-9.0,-18.6,-0.1,-7.1,·,·,·,·
COc1ccccc1-c1cnc(C(O)c2ccc(Cl)c(Cl)c2)[nH]1 (configuration not stated),·,·,·,·,6.7,-25.4,·,·,·,·
COc1ccnc(Oc2ccc(F)cc2)c1C(=O)N/C=N/OCc1ccc(F)cc1Cl,-11.3,22.1,-8.2,-17.4,31.0,75.7*,40.8*,60.6*,14.3*,16.4
O=[N+]([O-])c1ccc(SN2CCCCC2)c([N+](=O)[O-])c1,·,·,·,·,0.9,0.9,·,·,·,·
CCOc1ccc(-c2ccc(/C=C3/C(=N)N4C(C)=CSC4=NC3=O)o2)c([N+](=O)[O-])c1,-0.4,9.7,-10.7,0.3,11.9,58.7*,38.5*,49.5*,8.7,3.0
CCOCCCn1c(SCc2nc3ccccc3s2)nc2ccccc2c1=O,-34.7,-0.5,2.2,-38.4,11.7,49.0*,18.9,38.2,6.3,23.3
O=C(NCCN1CCC(n2c(=O)[nH]c3ccccc32)CC1)c1cccnc1Cl,·,·,·,·,-0.1,11.2,·,·,·,·
Cc1c(N=C2N=C(NC(=O)c3cccs3)c3ccccc32)c(=O)n(-c2ccccc2)n1C,-3.4,19.7,-17.3,-15.3,18.3,58.9*,41.9*,49.2*,17.9*,13.0
SMILES,CHO parental Ca,OX1R antag-1,GPR7 antagonist,OX1R antag-2,TAAR1 agonist,TAAR1 antag,nonsel antag count,TAAR1 ant conf,Ga16 nonsel ag,TAAR1 ag counter
COC(=O)C1=C(C)N(Cc2ccccc2C(F)(F)F)C(=NCc2cc(OC)c(OC)c(OC)c2)NC1c1ccccc1 (configuration not stated),·,·,·,·,11.2,-6.8,·,·,·,·
CCOC(=O)C1CCCN(C(=O)c2cc(Nc3ccc(OC)cc3)nc3ccccc23)C1 (configuration not stated),-27.8,18.4,1.9,-31.2,12.3,48.8*,28.8*,45.1,7.5,4.6
O=C1C2C3CCC(C3NCc3ccccc3)C2C(=O)N1Cc1ccccc1 (configuration not stated),-27.5,23.5,1.2,-17.9,6.0,55.1*,19.5,34.1,6.3,8.7
CC(C)C[C@H]1CNC(=O)C(=O)N1C[C@@H]1CCCN1C[C@H](CC(C)C)N1C[C@H](Cc2ccc(O)cc2)N(CCc2ccccc2)C(=O)C1=O,·,·,·,·,1.9,-9.7,·,·,·,·
O=C(Nc1ccc(F)c(Cl)c1)C1Cc2c(-c3ccco3)ccnc2O1 (configuration not stated),·,·,·,·,4.6,0.0,·,·,·,·
Cc1ccc2cc(C#N)c(N3CCN(C(=O)c4ccccc4)CC3)nc2c1,-19.3,12.6,-2.7,-29.5,8.2,70.8*,34.2*,39.0,7.8,2.7
Cc1cccc(NC(=O)Cn2nnc(-c3cccs3)n2)c1C,-0.7,6.6,3.1,-0.4,14.3,66.1*,20.4,46.5,4.4,7.4
Cc1cc(NC(=O)C2CC(=O)OC2c2ccccc2)no1 (configuration not stated),-3.6,2.0,-12.2,-5.2,20.5,0.4,·,·,·,·
Cc1ccc(NC(=O)CN(C)C(=O)c2cc(-c3ccco3)nc3ccccc23)cc1,-27.4,6.3,·,-10.7,11.3,1.4,·,·,·,·
Clc1ccc2nc(C(Cl)(Cl)Cl)[nH]c2c1,·,·,·,·,0.9,4.4,·,·,·,·
COc1ccccc1Nc1ncc(C(=O)N2CCN(Cc3ccc(OC)c(OC)c3OC)CC2)c2ccccc12,-8.8,11.5,-2.0,-36.7,9.2,70.7*,26.7*,45.0,4.7,4.3
O=S(=O)(c1ccccc1)N1CCCc2nc(-c3ccccc3)ccc21,·,·,·,·,1.9,13.2,·,·,·,·

# Screening results (PubChem BioAssay)
